Published values of several laboratories.
Lines come from different studies, so protocols differ.
Read-out: cell growth or viability

With `Cc1ccccc1Cn1cc(-c2cccc(NC(=O)Nc3ccc(F)cc3)c2)nn1` the viability was 114% (NCI-H1299; CCK-8; 50 µM; 72 h).
For `CN(C)CCNC(=O)c1ccc(-c2nc3ccc4[nH]ncc4c3c3c2CCCC3)cc1`, the GI50 was 1800 nM (22Rv1; 72 h).
For `COc1ccc(NC(=O)Nc2cccc(-c3cn(Cc4ccccc4C)nn3)c2)cc1`, the viability was 125% (NCI-H1299; CCK-8; 50 µM; 72 h).
For `O=C(Nc1cccc(-c2cn(Cc3ccc(Br)cc3)nn2)c1)Nc1ccccc1Br`, the viability was 108% (NCI-H1299; CCK-8; 50 µM; 72 h).
`Cc1n[nH]c2ccc3nc(-c4ccc(C(=O)NCCN(C)C)cc4F)c4c(c3c12)CCCC4` has a GI50 of 556 nM (22Rv1; 72 h).
`O=C(NCc1cn(Cc2cccc(Cl)c2)nn1)Nc1ccc(Cl)cc1` has a viability of 91.6% (NCI-H1299; CCK-8; 50 µM; 72 h).
With `CCc1nc(C(N)=O)c(Nc2ccc(N3CCC(N4CCN(C)CC4)CC3)c(OC)c2)nc1NC1CCOCC1` the GI50 was 1520 nM (22Rv1; 72 h).
With `COc1ccc(NC(=O)Nc2cccc(-c3cn(Cc4ccc(Cl)cc4)nn3)c2)cc1` the viability was 156% (NCI-H1299; CCK-8; 50 µM; 72 h).
The IC90 of `Cc1ncsc1-c1ccc(CNC(=O)[C@@H]2C[C@@H](O)CN2C(=O)[C@@H](NC(=O)COCCOCCOCCNC(=O)C[C@@H]2N=C(c3ccc(Cl)cc3)c3c(sc(C)c3C)-n3c(C)nnc32)C(C)(C)C)cc1` is reported as 1850 nM (22Rv1; MTT; 6 days).
With `O=C(NCc1cn(Cc2ccc(Cl)cc2)nn1)Nc1ccc(Cl)cc1` the viability was 82.3% (NCI-H1299; CCK-8; 50 µM; 72 h).
For `CN(C)CCNC(=O)c1ccc(-c2nc3ccc4[nH]ncc4c3c3c2CCCCC3)c(F)c1`, the GI50 was 2130 nM (22Rv1; 72 h).
For `C=C(NC(=O)C(=C)NC(=O)c1csc(C2=N[C@@H]3c4csc(n4)[C@H]4NC(=O)c5csc(n5)[C@H]([C@](C)(O)[C@@H](C)O)NC(=O)[C@H]5CSC(=N5)/C(=C/C)NC(=O)[C@H]([C@@H](C)O)NC(=O)c5csc(n5)[C@]3(CC2)NC(=O)[C@H](C)NC(=O)C(=C)NC(=O)[C@H](C)NC(=O)[C@H]([C@@H](C)CC)N[C@@H]2C=Cc3c([C@H](C)O)cc(nc3[C@H]2O)C(=O)O[C@@H]4C)n1)C(N)=O`, the EC50 was > 30000 nM (PC3-TxR).
For `Cc1n[nH]c2ccc3nc(-c4ccc(C(=O)NCCN(C)C)cc4F)c4c(c3c12)CCCCC4`, the GI50 was 4620 nM (22Rv1; 72 h).
`O=C(Nc1ccc(Cl)cc1)Nc1cccc(-c2cn(Cc3cccc(Cl)c3)nn2)c1` gave a viability of 104% (NCI-H1299; CCK-8; 50 µM; 72 h).
`COc1ccc(NC(=O)Nc2cccc(-c3cn(Cc4cccc(Cl)c4)nn3)c2)cc1` gave a viability of 134% (NCI-H1299; CCK-8; 50 µM; 72 h).
`O=C(Nc1ccc(Cl)cc1)Nc1ccc(-c2cn(Cc3cccc(Cl)c3)nn2)cc1` has a viability of 82.8% (NCI-H1299; CCK-8; 50 µM; 72 h).
With `COc1ccc(NC(=O)NCc2cn(Cc3ccccc3C)nn2)cc1` the viability was 68.9% (NCI-H1299; CCK-8; 50 µM; 72 h).
